Source: ChEMBL document CHEMBL1126873, “Inhibitors of acyl-Coa:cholesterol acyltransferase. 4. A novel series of urea ACAT inhibitors as potential hypocholesterolemic agents” (J Med Chem, 1993)

Species: Rattus norvegicus
Experiment: Percent change in total cholesterol (TC) in cholic acid, cholesterol and peanut oil fed rats
Type: functional
In short: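 Rats fed a diet of cholic acid (0.3%), cholesterol (1.5%) and peanut oil (5.5%) received each compound in the diet at 0.05% for one week. Plasma total cholesterol was measured and expressed as percent change from control. Significance versus control was tested.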

Row | SMILES | Change [%]
1 | Cc1cccc(C(C)C)c1NC(=O)NCC1(c2ccccc2)CCCCC1 | -56
2 | Cc1cccc(C)c1NC(=O)NCC1(c2ccccc2)CCCCC1 | -44
3 | CCc1cccc(CC)c1NC(=O)NCC1(c2ccccc2)CCCCC1 | -60
4 | Cc1cccc(C(C)(C)C)c1NC(=O)NCC1(c2ccccc2)CCCCC1 | -51
5 | Cc1cccc(C(C)C)c1NC(=O)NCC1(c2ccccc2)CCCC1 | -65
6 | CCc1cccc(C(C)C)c1NC(=O)NCC1(c2ccccc2)CCCC1 | -59
7 | CC(C)c1cccc(C(C)C)c1NC(=O)NCC1(c2ccccc2)CCCC1 | -73
8 | CC(C)c1cccc(C(C)C)c1NC(=O)NCC1(c2ccccc2)CCCCC1 | -73
9 | CCc1cccc(CC)c1NC(=O)NCC1(c2ccccc2)CCCC1 | -63
10 | Cc1cccc(C(C)(C)C)c1NC(=O)NCC1(c2ccccc2)CCCC1 | -61
11 | CCc1cccc(C(C)C)c1NC(=O)NCC1(c2ccccc2)CCCCC1 | -70

What follows are molecules tested against O-acyltransferase (Oryctolagus cuniculus, UniProt G1SFD9) (assay: In vitro inhibition of Acyl coenzyme A:cholesterol acyltransferase using intestinal microsomes isolated from cholesterol fed rabbits).
Design: species or system Intestine

Chain of O-acyltransferase (G1SFD9 1-524): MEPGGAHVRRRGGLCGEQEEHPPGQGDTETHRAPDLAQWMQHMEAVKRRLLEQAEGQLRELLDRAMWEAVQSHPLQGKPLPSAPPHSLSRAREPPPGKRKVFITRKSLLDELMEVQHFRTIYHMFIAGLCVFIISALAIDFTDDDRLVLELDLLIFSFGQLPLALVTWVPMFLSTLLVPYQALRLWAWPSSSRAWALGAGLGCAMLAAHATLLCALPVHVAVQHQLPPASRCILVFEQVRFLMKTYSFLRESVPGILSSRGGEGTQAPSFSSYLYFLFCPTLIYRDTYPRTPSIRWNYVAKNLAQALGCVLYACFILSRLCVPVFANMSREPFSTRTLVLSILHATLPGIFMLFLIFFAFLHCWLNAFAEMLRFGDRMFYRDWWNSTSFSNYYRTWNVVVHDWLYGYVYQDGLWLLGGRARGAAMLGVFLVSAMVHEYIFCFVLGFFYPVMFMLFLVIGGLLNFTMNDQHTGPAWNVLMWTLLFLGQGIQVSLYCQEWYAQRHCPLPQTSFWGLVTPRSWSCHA

Row | IC50 [nM] | SMILES
12 | 97 | CC(C)c1cccc(C(C)C)c1NC(=O)NCC1(c2cccnc2)CCCC1
13 | 850 | CC(C)c1cccc(C(C)C)c1NC(=O)NC1CCCc2ccccc21 (configuration not stated)
14 | 2000 | CC(C)c1cccc(C(C)C)c1NC(=O)NC1CC1c1ccccc1 (configuration not stated)
15 | 58 | Cc1cccc(C(C)C)c1NC(=O)NCC1(c2ccccc2)CCCCC1
16 | 200 | O=C(NCC1(c2ccccc2)CCCCC1)Nc1ccccc1C(F)(F)F
17 | 120 | Cc1cccc(C)c1NC(=O)NCC1(c2ccccc2)CCCCC1
18 | 17 | CCC(CC)(CNC(=O)Nc1c(C(C)C)cccc1C(C)C)c1ccccc1
19 | 4200 | CCOC(=O)c1ccccc1NC(=O)NCC1(c2ccccc2)CCCCC1
20 | 140 | CC(C)c1cccc(C(C)C)c1NC(=O)NCCC(c1ccccc1)c1ccccc1
21 | 51 | CCc1cccc(CC)c1NC(=O)NCC1(c2ccccc2)CCCCC1
22 | 4500 | Cc1ccc(NC(=O)NCC2(c3ccccc3)CCCCC2)cc1
23 | 1500 | CC(C)c1ccc(NC(=O)NCC2(c3ccccc3)CCCCC2)cc1
24 | 49 | CC(C)c1cccc(C(C)C)c1OC(=O)NCC1(c2ccccc2)CCCC1
25 | 2200 | O=C(NCC1(c2ccccc2)CCCCC1)Nc1ccc(Cl)cc1
26 | 2300 | O=C(NCC1(c2ccccc2)CCCCC1)Nc1ccc(I)cc1
27 | 34 | CC(C)c1cccc(C(C)C)c1NC(=O)NCC1(c2cccc3ccccc23)CCCC1
28 | 28 | CC(C)c1cccc(C(C)C)c1NC(=O)NCC1(c2ccccc2)CCC1
29 | 1300 | O=C(NCC1(c2ccccc2)CCCC1)Nc1ccc(F)cc1F
30 | 54 | Cc1cccc(C(C)(C)C)c1NC(=O)NCC1(c2ccccc2)CCCCC1
31 | 2800 | Cc1cccc(NC(=O)NCC2(c3ccccc3)CCCCC2)c1
32 | 30 | CCCC(CCC)(CNC(=O)Nc1c(C(C)C)cccc1C(C)C)c1ccccc1
33 | 16 | Cc1cccc(C(C)C)c1NC(=O)NCC1(c2ccccc2)CCCC1
34 | 41 | CC(C)c1cccc(C(C)C)c1NC(=O)NCCc1cccc2ccccc12
35 | 6100 | CCOC(=O)c1ccc(NC(=O)NCC2(c3ccccc3)CCCCC2)cc1

Row | IC50 [nM] | SMILES
36 | 25 | CCc1cccc(C(C)C)c1NC(=O)NCC1(c2ccccc2)CCCC1
37 | 240 | O=C(NCC1(c2ccccc2)CCCC1)Nc1c(Cl)cccc1Cl
38 | 18 | CC(C)c1cccc(C(C)C)c1NC(=O)NCC1(c2ccccc2)CC1
39 | 870 | O=C(NCC1(c2ccccc2)CCCC1)Nc1c(F)cc(F)cc1F
40 | 160 | CC(C)c1cccc(C(C)C)c1NC(=O)NCC(c1ccccc1)C(C)(C)C (configuration not stated)
41 | 2330 | CC(C)c1cccc(C(C)C)c1NC(=S)NCC1(c2ccccc2)CCCC1
42 | 27 | CC(C)c1cccc(C(C)C)c1NC(=O)NCC1c2ccccc2-c2ccccc21
43 | 190 | Cc1cccc(C)c1NC(=O)NCC1(c2ccccc2)CCCC1
44 | 2500 | COc1cccc(NC(=O)NCC2(c3ccccc3)CCCCC2)c1
45 | 390 | CC(C)c1ccccc1NC(=O)NCC1(c2ccccc2)CCCCC1
46 | 640 | Cc1ccccc1NC(=O)NCC1(c2ccccc2)CCCCC1
47 | 1400 | COc1cc(OC)c(NC(=O)NCC2(c3ccccc3)CCCC2)c(OC)c1
48 | 39 | CC(C)c1cccc(C(C)C)c1NC(=O)NCCc1ccc2ccccc2c1
49 | 5500 | Cc1ccc(NC(=O)NCC2(c3ccccc3)CCCCC2)c(C)c1
50 | 18 | CC(C)c1cccc(C(C)C)c1NC(=O)NCC1(c2ccsc2)CCCC1
51 | 180 | CC(C)c1cccc(C(C)C)c1NS(=O)(=O)NCC1(c2ccccc2)CCCC1
52 | 470 | Cc1ccc(C)c(NC(=O)NCC2(c3ccccc3)CCCCC2)c1
53 | 160 | CC(C)c1cccc(C(C)C)c1NC(=O)NC(=O)C1(c2ccccc2)CCCC1
54 | 17 | CC(C)c1cccc(C(C)C)c1NC(=O)NCC1(c2ccccc2)CCCC1
55 | 21 | CC(C)c1cccc(C(C)C)c1NC(=O)NCC1(c2ccccc2)CCCCC1
56 | 260 | CC(C)c1cccc(C(C)C)c1NC(=O)NCC1(c2ccc3ccccc3c2)CCCC1
57 | 88 | CC(C)c1cccc(C(C)C)c1NC(=O)NCCc1ccccc1
58 | 30 | CCCCC(CCCC)(CNC(=O)Nc1c(C(C)C)cccc1C(C)C)c1ccccc1
59 | 12 | CC(C)c1cccc(C(C)C)c1NC(=O)NCC1(c2cccs2)CCCC1

Row | IC50 [nM] | SMILES
60 | 4900 | COc1ccc(NC(=O)NCC2(c3ccccc3)CCCCC2)cc1
61 | 191 | CC(C)c1cccc(C(C)C)c1NC(=O)NCCCc1ccccc1
62 | 12000 | CC(C)c1cccc(C(C)C)c1N=C(N)NCC1(c2ccccc2)CCCC1
63 | 360 | CC(C)c1cccc(C(C)C)c1NC(=O)NCc1ccccc1
64 | 960 | O=C(NCC1(c2ccccc2)CCCC1)Nc1c(Cl)cc(Cl)cc1Cl
65 | 77 | CC(C)c1cccc(C(C)C)c1NC(=O)NC(C)(C)Cc1ccccc1
66 | 10000 | CC(C)c1cccc(C(C)C)c1NC(=NC#N)NCC1(c2ccccc2)CCCC1
67 | 2700 | O=C(NCC1(c2ccccc2)CCCCC1)Nc1cc(Cl)ccc1Cl
68 | 56 | CCc1cccc(CC)c1NC(=O)NCC1(c2ccccc2)CCCC1
69 | 2300 | O=C(NCC1(c2ccccc2)CCCCC1)Nc1ccccc1
70 | 18 | Cc1cccc(C(C)(C)C)c1NC(=O)NCC1(c2ccccc2)CCCC1
71 | 1300 | O=C(NCC1(c2ccccc2)CCCCC1)Nc1cccc(Cl)c1Cl
72 | 31 | CC(C)c1cccc(C(C)C)c1NC(=O)NC(Cc1ccccc1)c1ccccc1 (configuration not stated)
73 | 3800 | O=C(NCC1(c2ccccc2)CCCCC1)Nc1ccc(Cl)c(Cl)c1
74 | 65 | CC(C)c1cccc(C(C)C)c1NC(=O)NC1(c2ccccc2)CCCC1
75 | 26 | CC(C)c1cccc(C(C)C)c1NC(=O)NCC(C)(C)c1ccccc1
76 | 110 | CN(C)c1cccc(N(C)C)c1NC(=O)NCC1(c2ccccc2)CCCC1
77 | 120 | CCCCCCC(CCCCCC)(CNC(=O)Nc1c(C(C)C)cccc1C(C)C)c1ccccc1
78 | 270 | COc1ccccc1NC(=O)NCC1(c2ccccc2)CCCCC1
79 | 910 | CC(C)c1cccc(C(C)C)c1NC(=O)Nc1ccccc1
80 | 20 | CCc1cccc(C(C)C)c1NC(=O)NCC1(c2ccccc2)CCCCC1
81 | 26 | CCCCCC(CCCCC)(CNC(=O)Nc1c(C(C)C)cccc1C(C)C)c1ccccc1
82 | 3300 | Cc1cc(C)c(NC(=O)NCC2(c3ccccc3)CCCC2)c(C)c1
